Experimental data taken from ChEMBL document CHEMBL5331120, “Stapled β-Hairpin Antimicrobial Peptides with Improved Stability and Activity against Drug-Resistant Gram-Negative Bacteria” (J Med Chem, 2023).
Converted amounts (≈) assume the structure as drawn. The source made the active and inactive calls. The rule behind the calls is not given here.

Columns and labels:
Escherichia coli [1] = experiment: Bactericidal activity against Escherichia coli ATCC 25922 assessed as cell killing at 1 times MIC measured after 6 hrs relative to control; format: functional
Summary of the method: (§1)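 Time-kill against E. coli ATCC 25922 at 1× and 2× MIC, counted as CFU/mL over time. Limit of detection 50 CFU/mL; experiments repeated two times.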

Cell membrane [2] = experiment: Induction of inner membrane permeabilization in Escherichia coli ATCC 25922 assessed as SYTOX green uptake at 1 times MIC incubated for 1 hr by fluorescence based microplate reader analysis relative to control
Summary of the method: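 Exponential-phase cells washed twice in PBS pH 7, resuspended to OD600 0.4; equal volume SYTOX green (4 μM) added, 5 min. Peptide added (4, 8, 16 μM), 1 h at 37 °C with shaking. Fluorescence ex 488/em 523 nm; % uptake computed from untreated (F0) and positive-control peptide BTT1 (Fmax) signals. Three repeats.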

Trypsin = Trypsin (Homo sapiens, UniProt P07477+P07478+P35030); experiment: Stability of compound assessed as trypsin (unknown origin) mediated compound degradation by measuring parent compound remaining measured after 1.5 hrs by RP-HPLC analysis; format: ADME, protein assay; conditions: trypsin, read-out: Stability
Summary of the method: (§2)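 Peptide with trypsin at a 1:2000 trypsin/peptide molar ratio, 37 °C, sampled at 15, 30, 60 and 90 min. Reaction stopped with an equal volume of 50% acetonitrile/1% TFA. Analysed on C18 RP-HPLC with UV at 220 nm; intact peptide given as % of AUC.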

Escherichia coli [3] = experiment: Induction of membrane morphological changes in Escherichia coli ATCC 25922 at 16 uM measured after 1 hr by TEM analysis; format: functional, organism-based
Escherichia coli [4] = experiment: Antimicrobial activity against colistin/carbapenem resistant Escherichia coli clinical isolate R2 harboring mcr-1 and NDM-1 gene assessed as inhibition of bacterial growth incubated for 18 hrs by broth microdilution method; format: functional, organism-based
Summary of the method: (§3)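 Overnight MHB culture (37 °C, 120 rpm) adjusted to OD600 0.07 (~10^8 CFU/mL), then diluted 1000× to 3 × 10^5 CFU/mL. Peptides serially diluted with the bacterial suspension in triplicate, shaken at 37 °C, 120 rpm for 18 h, then OD600 read. MIC is the lowest concentration with no visible growth. Colistin as positive control.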

Escherichia coli [5] = experiment: Antimicrobial activity against colistin resistant Escherichia coli clinical isolate R1 harboring mcr-1 gene assessed as inhibition of bacterial growth incubated for 18 hrs by broth microdilution method; format: functional, organism-based; summary of the method: as §3
Pseudomonas aeruginosa = experiment: Antimicrobial activity against Pseudomonas aeruginosa ATCC 9027 assessed as inhibition of bacterial growth incubated for 18 hrs by broth microdilution method; format: functional
Summary of the method: (§4)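 Standard broth microdilution in MHB. Overnight culture (37 °C, 120 rpm) adjusted to OD600 0.07 and diluted 1000× to 3 × 10^5 CFU/mL. Peptides serially diluted in triplicate, 18 h at 37 °C with 120 rpm shaking. Growth read as OD600; MIC is the lowest concentration with no visible growth. Colistin served as control for Gram-negatives, vancomycin for S. aureus.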

Escherichia coli [6] = experiment: Antimicrobial activity against Escherichia coli ATCC 25922 assessed as inhibition of bacterial growth incubated for 18 hrs in presence of 10% fetal bovine serum by broth microdilution method; format: functional, organism-based
Summary of the method: (§5)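 E. coli broth microdilution in MHB containing 10% fetal bovine serum. Inoculum 3 × 10^5 CFU/mL, diluted from an OD600 0.07 suspension. Incubated 18 h at 37 °C with 120 rpm shaking, OD600 read, triplicates. Fold change in MIC calculated against control MIC.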

Escherichia coli [7] = experiment: Bactericidal activity against Escherichia coli ATCC 25922 assessed as cell killing at 2 times MIC measured after 3 hrs relative to control; format: functional; summary of the method: as §1
Erythrocyte = experiment: Hemolytic activity in human RBC upto 128 uM incubated for 1 hr by absorbance based analysis; format: toxicity, cell-based
Summary of the method: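 Washed human RBCs from healthy volunteers at 4% in PBS. Peptide at 4–128 μM, 37 °C for 1 h. Supernatant after 1000g, 10 min spin read at OD540. 1% Triton X-100 gave full lysis; % hemolysis derived and HC50 estimated.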

Escherichia coli [8] = experiment: Induction of membrane morphological changes in Escherichia coli ATCC 25922 at 16 uM measured after 3 to 6 hrs by TEM analysis; format: functional, organism-based; conditions: time 3-6 hrs
Escherichia coli [9] = experiment: Antimicrobial activity against Escherichia coli ATCC 25922 assessed as inhibition of bacterial growth incubated for 18 hrs by broth microdilution method; format: functional; summary of the method: as §4
Escherichia coli [10] = experiment: Antimicrobial activity against Escherichia coli ATCC 25922 assessed as inhibition of bacterial growth compound pretreated for 1 hr with trypsin and measured after 18 hrs by broth microdilution method; format: functional, organism-based
Summary of the method: (§6)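 Peptide incubated with trypsin at a 1:2000 trypsin/peptide molar ratio (e.g., 1 mM peptide with 0.5 μM trypsin), 37 °C, 1 h. Reaction stopped at 80 °C for 10 min, then serially diluted against E. coli in MHB broth microdilution. Inoculum 3 × 10^5 CFU/mL, 37 °C, 120 rpm, 18 h, read by OD600, triplicates. Fold change in MIC taken versus untreated control.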

Cell membrane [11] = experiment: Induction of outer membrane permeabilization in Escherichia coli ATCC 25922 assessed as NPN uptake at 1 times MIC incubated for 1 hr by fluorescence based microplate reader analysis relative to control
Summary of the method: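 Exponential-phase cells washed twice in PBS pH 7, resuspended to OD600 0.4; equal volume 40 μM NPN added, then equal volume peptide (4, 8, 16 μM). Incubated 1 h at 37 °C with shaking. Fluorescence ex 355/em 405 nm; % uptake relative to no-compound (F0) and colistin 100 μM control (Fmax). Three repeats.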

Staphylococcus aureus = experiment: Antimicrobial activity against Staphylococcus aureus ATCC 29737 assessed as inhibition of bacterial growth incubated for 18 hrs by broth microdilution method; format: functional, organism-based; summary of the method: as §4
Escherichia coli [12] = experiment: Antimicrobial activity against Escherichia coli ATCC 25922 assessed as fold increase in MIC compound pretreated for 1 hr with trypsin and measured after 18 hrs by broth microdilution method relative to control; format: functional; conditions: trypsin pretreatment 1 hr; MIC measured after 18 hrs; summary of the method: as §6
Escherichia coli [13] = experiment: Antimicrobial activity against Escherichia coli ATCC 25922 assessed as fold increase in MIC incubated for 18 hrs in presence of NaCl by broth microdilution method relative to control; format: functional
Summary of the method: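 MHB broth microdilution against E. coli with 150 mM NaCl added to the medium. Inoculum 3 × 10^5 CFU/mL, 37 °C, 120 rpm, 18 h, OD600 read, triplicates. MIC fold change taken relative to control.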

Escherichia coli [14] = experiment: Antimicrobial activity against colistin/carbapenem resistant Escherichia coli clinical isolate R2 harboring mcr-1 and NDM-1 gene assessed as fold increase in MIC incubated for 18 hrs by broth microdilution method relative to control; format: functional
Escherichia coli [15] = experiment: Antimicrobial activity against colistin/carbapenem resistant Escherichia coli clinical isolate R3 harboring NDM-7 and OXA-181 gene assessed as fold increase in MIC incubated for 18 hrs by broth microdilution method relative to control; format: functional
[16] = Stability of compound assessed as trypsin (unknown origin) mediated compound degradation by measuring parent compound remaining measured after 1 hr by RP-HPLC analysis; format: ADME, protein assay; conditions: human, read-out: Stability; summary of the method: as §2
Escherichia coli [17] = experiment: Antimicrobial activity against Escherichia coli ATCC 25922 assessed as fold increase in MIC incubated for 18 hrs in presence of 10% fetal bovine serum by broth microdilution method relative to control; format: functional; summary of the method: as §5
Escherichia coli [18] = experiment: Antimicrobial activity against colistin resistant Escherichia coli clinical isolate R1 harboring mcr-1 gene assessed as fold increase in MIC incubated for 18 hrs by broth microdilution method relative to control; format: functional

CC(C)C[C@@H]1NC(=O)[C@H](CCCCN)NC(=O)CNC(=O)C2CCCN2C(=O)[C@H](CCCCN)NC(=O)[C@H](CC(C)C)NC(=O)[C@H](CCCCN)NC(=O)[C@H](CC(C)C)NC(=O)[C@H](CCCCN)NC(=O)[C@@H](N)CC/C=C/CC[C@@H](C(=O)O)NC(=O)[C@H](CCCCN)NC(=O)[C@H](CC(C)C)NC(=O)[C@H](CCCCN)NC1=O (single isomer, unassigned)
Activity (Escherichia coli [1]): 100%
Activity (Cell membrane [2]): 80%
remaining at 1.5 h (Trypsin): > 40%
Activity (Escherichia coli [3]): inactive
Activity (Escherichia coli [4]): Active
Activity (Escherichia coli [5]): Active
MIC (Pseudomonas aeruginosa): 8 µM (≈ 12.7 µg/mL)
Activity (Escherichia coli [6]): Active
Activity (Escherichia coli [7]): 100%
Activity (Erythrocyte): Non-Toxic
Activity (Escherichia coli [8]): Active
MIC (Escherichia coli [9]): 8 µM (≈ 12.7 µg/mL)
Activity (Escherichia coli [10]): Active
Activity (Cell membrane [11]): 70%
Activity (Staphylococcus aureus): inactive

H-LKLKLKPGKLKLKL-OH
Activity (Cell membrane [2]): 80%
fold change (FC) (Escherichia coli [12]): 8
fold change (FC) (Escherichia coli [13]): 32
fold change (FC) (Escherichia coli [14]): >=8
fold change (FC) (Escherichia coli [15]): >=8
remaining at 1 h [16]: < 10%
fold change (FC) (Escherichia coli [17]): 8
fold change (FC) (Escherichia coli [18]): >=8
Activity (Cell membrane [11]): 40%
Activity (Staphylococcus aureus): inactive
